Compounds with a hit are over-represented: about 4.3% of the library has one in this group of screens.
RBBP9 inhibitor – blocks human serine hydrolase RBBP9; O75884; recombinant RBBP9, FP-Rh probe fluorescence polarization; inhibition, % at 7.94 µM; 220,000 compounds, 0.2% hits;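 active = inhibition above the campaign mean of all tested compounds plus 3 SD, cut at about 14% in these data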;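 note: plate controls were DMSO wells with RBBP9 for no effect and wells lacking RBBP9 protein for full effect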
Target sequence (O75884 whole entry, looked up): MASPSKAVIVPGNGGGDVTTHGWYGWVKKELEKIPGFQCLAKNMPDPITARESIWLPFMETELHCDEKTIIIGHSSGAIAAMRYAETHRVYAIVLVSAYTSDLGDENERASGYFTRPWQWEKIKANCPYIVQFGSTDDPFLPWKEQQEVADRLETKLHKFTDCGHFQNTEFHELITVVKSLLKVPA
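Test system: recombinant human RBBP9. Quantity: 2.5 µM RBBP9 dispensing solution, before mixing. Detection: FP readout at 525/598 nm. Reagent: Serine-hydrolase probe FP-Rh, 375 nM pre-mixing. Measure: % inhibition. Control set: DMSO-treated enzyme wells and wells lacking RBBP9. Buffer or medium: Tris-NaCl-Pluronic buffer, pH 8.0. Times: preincubation 30 min plus labeling 45 min at 25 °C.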
UBC9 SUMO inh – blocks human SUMOylation mediated by UBC9 | inhibition, % at 35 µM | P63279 | HTRF SUMOylation assay, SAE1/SAE2 + UBC9, in vitro | 290,000 compounds, 0.36% hits; in the data active = inhibition above about 50%, passing the limit was not always enough; inconclusive = no clear call, values can overlap the other calls
Target sequence (P63279 whole entry, looked up): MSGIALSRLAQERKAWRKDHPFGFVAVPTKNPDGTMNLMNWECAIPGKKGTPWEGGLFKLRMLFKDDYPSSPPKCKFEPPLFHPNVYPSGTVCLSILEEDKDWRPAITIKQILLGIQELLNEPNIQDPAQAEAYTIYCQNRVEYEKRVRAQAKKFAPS
UBC13 polyUb – blocks human UBC13 polyubiquitin chain formation | 330,000 compounds, 0.47% hits | inhibition, % at 20 µM | TR-FRET | P61088 | AID 485273; in the data active = inhibition above about 45%, passing the limit was not always enough; inconclusive = no clear call, values can overlap the other calls
Target sequence (P61088 whole entry, looked up): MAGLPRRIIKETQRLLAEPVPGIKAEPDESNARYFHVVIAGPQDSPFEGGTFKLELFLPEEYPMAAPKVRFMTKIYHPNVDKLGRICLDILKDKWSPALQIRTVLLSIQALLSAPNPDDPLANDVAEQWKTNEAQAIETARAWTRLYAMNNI
PREPL inh – human PREPL enzyme inhibition; AID 2751; Q4J6C6; recombinant PREPL, fluorescence polarization activity-based probe; 320,000 compounds, 0.68% hits; inhibition, % at 5.96 µM; in the data active = inhibition above about 43%;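 note: 0% = enzyme with DMSO and 100% = wells lacking enzyme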
ALR inh – inhibitors of human sulfhydryl oxidase ALR; P55789; AID 485317; 290,000 compounds, 3.8% hits; purified ALR, DTT oxidation, H2O2 HRP-luminol luminescence; inhibition, % (concentration not given with the values);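 active = mean replicate inhibition above about 79%, with every replicate also reaching it, limit read from the data; inconclusive = only one of the two criteria met; inactive = mean below limit and not every replicate reaching it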
Rin1 Abl inh – inhibitors of human Rin1-Abl protein interaction; TR-FRET Rin1/Abl binding, biochemical; inhibition, % at 7.35 µM; 360,000 compounds, 0.4% hits; AID 588664; in the data active = inhibition above about 5%, passing the limit was not always enough
* = called active by the depositor; u = inconclusive; x = no result given.

SMILES	RBBP9 inhibitor	UBC9 SUMO inh	UBC13 polyUb	PREPL inh	ALR inh	Rin1 Abl inh
COc1ccccc1N1CCN(Cc2cc(=O)oc3cc(C)cc(C)c23)CC1	x	x	x	x	x	-0.1
COc1ccccc1N1CCN(C/C(O)=C(\C#N)c2nc(-c3ccccc3)cs2)CC1	-9.6	18.3	-10.0	4.9	0.7	-1.4
COc1cc(C=NN2CCCCC2)cc(OC)c1OC	x	x	x	x	x	3.2
Cc1nnc(NC(=O)CSc2nnc(C)c(=O)n2N)s1	x	5.4	-4.2	6.4	-14.4	0.3
COC(=O)C(C)N1C(=O)S/C(=C\c2ccc(-c3ccc(C(=O)O)cc3C)o2)C1=O (centres undefined)	x	12.9	3.5	2.0	97.9*	-3.9
Cc1ccc(OCC(=O)N(Cc2nnc(-c3ccccc3Cl)o2)C2CC2)cc1C	x	x	4.2	1.2	-17.8	-0.9
CCOc1ccccc1N1CC(C(=O)Nc2ccccc2N2CCCC2)CC1=O (centres undefined)	x	x	-8.3	16.6	87.7*	-1.3
C/C(=N\NC(=O)c1ccccc1O)C1C(=O)c2ccccc2C1=O	-2.9	-24.7	-22.5	20.9	97.7*	-3.1
COc1cc(/C=N/NC(=O)Cc2csc(N3CCOCC3)n2)cc(OC)c1O	-7.0	-14.9	-12.9	9.9	98.9*	2.3
CN(C)c1ccc(/C=N/n2c(-c3ccccc3Br)n[nH]c2=S)cc1	-5.3	-21.9	-3.2	8.3	96.3*	-3.0
Cc1c(N=Cc2cc(Br)cc(Br)c2O)cccc1C(=O)O	10.6	12.7	-6.5	-4.7	97.7*	0.0
COc1cccc(N2CCN(c3ccc4nnc(CCC(=O)Nc5ccc(F)cc5)n4n3)CC2)c1	x	7.5	-10.8	16.9	80.3*	-2.3
Cc1ccc(SC/C(O)=C(\C#N)c2nc3ccccc3s2)cc1	-7.3	19.7	-3.0	-2.2	72.0	-1.2
CC(=O)OC[C@@H]1CN(Cc2ccccc2)C[C@H](n2cnc3c(NC4CCCC4)ncnc32)O1	x	x	x	x	x	-3.0
COc1ccc(/C=C2/C(=O)N(c3c(F)c(F)c(F)c(F)c3F)N=C2C)cc1	x	7.1	-18.2	5.0	90.2*	-3.1
N=C1/C(=C/c2ccc(-c3cccc(C(=O)O)c3)o2)C(=O)N=C2SC=C(c3ccccc3)N12	-5.1	78.0*	-41.7	24.2	3.8	4.5
O=C(C1CC1c1ccccc1)N1CCOCC1 (centres undefined)	-3.8	12.2	-6.8	-2.0	98.4*	3.7
CCOC(=O)Cc1cc(=O)c2c(=O)n(-c3ccccc3)[nH]c2[nH]1	-5.0	9.5	2.7	3.3	77.9*	-4.4
Cc1cccc2c(=O)c(Br)c(C)n(Cc3ccccc3)c12	-3.9	17.9	-0.5	4.6	0.5	0.0
O=C(O)CSc1nnc(SCc2cccc3ccccc23)s1	-1.3	2.6	12.0	-1.4	98.3*	0.7
O=C(NCCN1CCOCC1)NC1(C(F)(F)F)Oc2ccc(Cl)cc2O1 (centres undefined)	7.0	4.8	x	1.3	99.0*	-1.7
Oc1ccccc1C(=S)N1CCN(C(=S)c2ccccc2O)CC1	x	4.0	0.8	4.0	0.4	1.8
COc1cccc(CNC(=O)Nc2cccs2)c1	1.0	9.7	-5.6	12.7	99.3*	1.9
CCOc1ccc(NC(=O)CSCc2cnn(-c3ccccc3)c2-n2cccc2)cc1	6.8	-8.7	-0.5	7.3	98.9*	0.5
CCOc1cccc2sc(N(CCCN(C)C)C(=O)c3ccc(S(=O)(=O)N(C)c4ccccc4)cc3)nc12	-10.1	-0.8	37.6	-25.8	-24.8	-5.5
SMILES	RBBP9 inhibitor	UBC9 SUMO inh	UBC13 polyUb	PREPL inh	ALR inh	Rin1 Abl inh
O=C(CN1C(=O)COc2ccccc21)N1CCOCC1	x	x	1.4	3.2	4.0	-1.8
OCCCNc1ncnc2c1ncn2[C@H]1CN(Cc2cccs2)C[C@@H](CO)O1	x	x	x	x	x	1.5
CCOC(=O)C1(CCc2ccccc2)CCN(C(=O)Cc2nonc2C)CC1	-3.6	-8.9	-2.2	-4.4	100.2*	0.1
COc1cc(C(=O)/C=C/c2cccnc2)ccc1O	x	12.2	-5.4	10.6	99.6*	-1.2
Cc1cc(N(CCO)CCO)ccc1N=Nc1cc(F)ccc1F	-1.2	0.3	-347.7	13.9	99.2*	-1.3
Cc1cccc(-c2nc(CS(=O)CC(=O)NCCc3ccccc3)c(C)o2)c1 (centres undefined)	x	8.9	6.7	-4.6	33.7	-0.2
Cc1ccc(S(=O)(=O)NNC(=S)Nc2ccccc2)cc1	2.7	-20.0	-7.0	5.4	98.6*	0.2
c1ccc(N2CCOCCOCCOCCOCCOCC2)cc1	-8.7	-5.1	-1.3	12.9	95.9*	-0.8
Cc1nc2ccc(S(=O)(=O)NC(C(=O)NC3CCCC3)C(C)C)cc2s1 (centres undefined)	-1.7	13.4	2.9	0.2	96.3*	-1.9
C/C(=N\Nc1ccc([N+](=O)[O-])cc1[N+](=O)[O-])C(C)(C)C(C(=O)O)C(=O)O	-5.0	-1.2	-20.5	14.4	83.1*	-1.3
Cc1ccc(SCc2cn3ccccc3n2)cc1	-11.5	9.2	-8.1	3.9	6.9	-2.9
COc1ccc(N2C(=O)CC(Sc3nc4ccccc4s3)C2=O)cc1OC (centres undefined)	3.1	0.4	6.8	5.8	97.0*	3.0
O=C(Cn1cccn1)c1ccccc1	-4.9	13.2	4.5	-2.4	x	-3.2
CC1(C)CC(=O)C2=C(C1)Nc1ccccc1NC2c1cccs1 (centres undefined)	-8.6	4.4	-5.2	-10.4	98.6*	-0.2
COc1cc(C2Nc3ccccc3NC3=C2C(=O)CC(C)(C)C3)cc(OC)c1OC(C)=O (centres undefined)	x	-5.5	2.6	-5.3	58.7	0.3
CCCC1(C(=O)O)NC(c2ccccc2O)C2C(=O)N(Cc3ccccc3)C(=O)C21 (centres undefined)	0.3	22.0	-2.1	-5.5	-19.5	-0.2
CCOc1ccc(/C=C2\SC(=S)N(NS(=O)(=O)c3ccc(C)cc3)C2=O)cc1OC	-9.3	10.1	2.9	2.5	11.5	-1.6
CC(C)CC(NC(=O)C(NC(=O)C1CCC(=O)N1C(=O)OCc1ccccc1)C(C)C)C(=O)N1CCCC1C(N)=O (centres undefined)	x	6.2	4.0	4.1	-0.1	0.8
CCN(CC)C(=O)CCCC(=O)N(CC)CC	-9.0	4.3	-5.6	3.2	-2.5	-2.4
O=c1cc(-c2cccc3ccccc23)[nH][nH]1	-4.0	-16.1	0.0	-3.9	88.3*	-4.0
COc1cc(/C=C2/C(=O)N(c3cccc(Br)c3)N=C2C)cc(OC)c1O	x	-2.8	-89.8	0.1	92.1*	2.4
Cc1cccc(N(CC(=O)NC2CCCC2)C(=O)CCC(=O)Nc2ccccn2)c1	x	13.5	2.0	16.6	-0.8	2.7
O=C(Nc1nnc([C@@H]2O[C@H](CO)[C@@H](O)[C@H]2O)s1)Nc1ccccc1C(F)(F)F	x	x	x	x	x	2.5
CCSc1nnc(NC(=O)CSc2nnc(CNC(=O)c3cc(OC)c(OC)c(OC)c3)o2)s1	1.9	-5.9	-9.8	1.8	48.7	-3.5

From PubChem
